Assay results: ChEMBL document CHEMBL4825662 (J Med Chem, 2021)
Converted amounts (≈) assume the structure as drawn. The source made the active and inactive calls. The rule behind the calls is not given here.

Tests used:
[1] = Intrinsic clearance in human liver microsomes preincubated followed by NADPH addition and measured up to 45 mins by LC-MS/MS analysis; type: ADME, Microsome
[2] = Cardiotoxicity in dog assessed as effect on QT interval by telemetry; type: toxicity, Canis lupus familiaris
[3] = test system: Respiratory syncytial virus; assay: Antiviral activity against Respiratory syncytial virus Memphis 37b infected in human HEp2 cells treated over 10 serial passages by plaque assay; type: functional, organism-based; details: HEp-2
[4] = Apparent permeability across apical to basolateral side in MDCK-MDR1 cells at 10 uM measured at 60 mins by LC-MS/MS analysis; type: ADME, cell-based, Canis lupus familiaris; details: dog, MDCK-MDR1
[5] = Tmax in Sprague-Dawley rat at 50 mg/kg, po measured after 0.02 to 24 hrs by UHPLC-TOF method; type: ADME, organism-based; details: in vivo, time 0.02-24 hrs
[6] = Half life in human liver microsomes preincubated followed by NADPH addition and measured up to 45 mins by LC-MS/MS analysis; type: ADME, Microsome
[7] = Half life in human hepatocytes at 3 uM measured up to 60 mins by LC-MS/MS analysis; type: ADME, cell-based, Hepatocyte
Human orthopneumovirus [8] = assay: Antiviral activity against Respiratory syncytial virus A Memphis 37b infected in human assessed as reduction in mean AUC of viral load at 200 mg administered twice daily administered for 5 days by cell-based infectivity assay; type: functional; design: scale not given: the % may be the effect or the level left; details: time 5 day
How it was run: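 Healthy adult volunteers aged 18–45 with low serum pre-existing RSV-specific antibodies were challenged on day zero with about 4 log10 PFU of RSV-A Memphis 37b. Subjects were randomized into 3 equal groups: 200 mg, 350 mg or placebo twice daily for 5 days, begun after infection was confirmed. Viral load in nasal wash was measured by RT-qPCR or by cell-based infectivity assay, and AUC was compared with placebo.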

[9] = Half life in Sprague-Dawley rat liver microsomes preincubated followed by NADPH addition and measured up to 45 mins by LC-MS/MS analysis; type: ADME, Microsome
Human orthopneumovirus [10] = assay: Antiviral activity against Respiratory syncytial virus A by Plaque reduction assay; type: functional, organism-based
How it was run: (§1)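 RSV A and B laboratory strains and low-passage clinical isolates were used to infect Vero or HepG2 cultures for 48 h with compound at 0.01 nM to 100 μM. Plaques were then detected by immunostaining.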

[11] = Apparent permeability across basolateral side to apical side in MDCK-MDR1 cells at 10 uM measured at 60 mins by LC-MS/MS analysis; type: ADME, cell-based, Canis lupus familiaris; details: dog
Human orthopneumovirus [12] = assay: Antiviral activity against Respiratory syncytial virus A Memphis 37b infected in human assessed as reduction in AUC of total symptom score at 200 to 350 mg administered twice daily administered for 5 days; type: functional, organism-based; details: dose 200-350 mg, time 5.0 day
How it was run: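 Phase 2a challenge study in healthy adults aged 18–45 with low serum RSV-specific antibodies, inoculated on day 0 with about 4 log10 PFU RSV-A Memphis 37b. After infection was confirmed, subjects were randomised to three equal groups: drug at 200 or 350 mg, or placebo, twice daily for 5 days. Read-out was AUC of total symptom score versus placebo.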

[13] = Cardiotoxicity in guinea pig assessed as effect on QT interval; type: toxicity, Cavia porcellus
[14] = Protein binding in rat plasma assessed as unbound fraction at 5 uM by LC-MS/MS analysis based equilibrium dialysis method; type: ADME, cell-free
[15] = Cmax in Sprague-Dawley rat at 10 mg/kg, po measured after 0.02 to 24 hrs by UHPLC-TOF method; type: ADME, organism-based; design: route oral, dose 10 mg/kg, time 0.02-24 hrs; details: in vivo
[16] = Half life in Beagle dog hepatocytes at 3 uM assessed per million cells measured up to 60 mins by LC-MS/MS analysis; type: ADME, cell-based, Canis lupus familiaris, Hepatocyte
[17] = Thermodynamic solubility in PBS at 1 to 100 uM at pH 7.4 by HPLC-UV method; type: physicochemical; details: dose 1-100 µM, read-out: Therm_solubility
[18] = Antiviral activity against Respiratory syncytial virus B by Plaque reduction assay; type: functional; how it was run: as §1
Human orthopneumovirus [19] = assay: Antiviral activity against Respiratory syncytial virus A2 infected in Balb/C mouse assessed as reduction in viral titers in lung homogenates at 50 mg/kg, po treated 2 hrs prior to viral infection followed by compound redosing at 24 hrs and measured after 5 days post infection by plaque assay relative to control; type: functional, human respiratory syncytial virus; design: scale not given: the % may be the effect or the level left
How it was run: (§2)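 Female Balb/C mice aged 7–8 weeks, 6 per group, received two oral doses 2 h before and 24 h after intranasal inoculation with 5 × 10⁶ pfu of RSV A2. Mice were euthanized on day 5. Lung homogenate titers were determined by plaque assay on Vero cells and expressed as a percentage of the control group.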

[20] = Clearance in Sprague-Dawley rat at 1 mg/kg, iv administered […] measured after 0.02 to 24 hrs by tandem liquid chromatography/mass spectrometry; type: ADME, organism-based; details: in vivo, time 0.02-24 hrs
[21] = Half life in rat hepatocytes at 3 uM measured up to 60 mins by LC-MS/MS analysis; type: ADME, cell-based, Hepatocyte
[22] = test system: Respiratory syncytial virus; assay: Antiviral activity against Respiratory syncytial virus infected in human airway epithelial cells assessed as reduction in RSV titer at 10 nM preincubated for 2 hrs followed by viral infection and measured after 8 day post infection by luminescence assay relative to control; type: functional, HAE
How it was run: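 Primary HAE cells were differentiated for 61 days on type IV collagen-coated trans-well inserts (n = 3 cultures). Compound at 10 nM was given basolaterally for 2 h before apical inoculation with 4 × 10⁵ pfu of luciferase-expressing recombinant RSV. Apical virus titer was read by luminescence on days 7 and 8 post-infection and compared with untreated controls. Data are mean SD.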

Human orthopneumovirus [23] = assay: Antiviral activity against Respiratory syncytial virus A2 infected in Balb/C mouse assessed as reduction in viral titers in lung homogenates at 1 mg/kg, po treated 2 hrs prior to viral infection followed by compound redosing at 24 hrs and measured after 5 days post infection by plaque assay relative to control; type: functional, human respiratory syncytial virus; design: scale not given: the % may be the effect or the level left; how it was run: as §2
[24] = Clearance in CD1 mouse at 1 mg/kg, iv measured after 0.083 to 24 hrs by UHPLC-TOF method; type: ADME, organism-based; details: in vivo, time 0.083-24 hrs
[25] = Tmax in Beagle dog at 3 mg/kg, […] by UHPLC-TOF method; type: ADME, organism-based, Canis lupus familiaris; details: in vivo, po
[26] = Cytotoxicity against African green monkey Vero cells by MTT assay; type: cell-based; details: chlorocebus sabaeus
How it was run: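 Viability was assessed by MTT after culture with compound at 0.01 nM to 100 μM, run in parallel with plaque reduction assays. Values are the average of at least two testing occasions.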

[27] = Half life in CD1 mouse at 10 mg/kg, po measured after 0.083 to 24 hrs by UHPLC-TOF method; type: ADME, organism-based; details: in vivo, time 0.083-24 hrs
[28] = Cmax in Sprague-Dawley rat at 50 mg/kg, po measured after 0.02 to 24 hrs by UHPLC-TOF method; type: ADME, organism-based; design: route oral, dose 50 mg/kg, time 0.02-24 hrs; details: in vivo
[29] = Oral bioavailability in CD1 mouse at 10 mg/kg measured after 0.03 to 24 hrs by UHPLC-TOF method; type: ADME, organism-based; details: in vivo, time 0.03-24 hrs
How it was run: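 Male CD-1 mice, acclimatized and individually housed, dosed IV and PO as amorphous-solid suspension. Terminal cardiac-puncture blood into heparinized tubes on wet ice, centrifuged at 4 °C within 15 min; plasma snap-frozen at −20 °C. IV arm sampled 2 min–24 h, oral arm 5 min–24 h. Plasma analysed by UHPLC-quadrupole-TOF MS.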

[30] = Protein binding in dog plasma assessed as unbound fraction at 5 uM by LC-MS/MS analysis based equilibrium dialysis method; type: ADME, cell-free, Canis lupus familiaris
[31] = Half life in CD1 mouse at 1 mg/kg, iv measured after 0.03 to 24 hrs by UHPLC-TOF method; type: ADME, organism-based; details: in vivo, time 0.03-24 hrs

NCc1ccc2c(c1)nc(CN1C(=O)C3(CC3)c3ccc(F)cc31)n2CCCC(F)(F)F [SISUNATOVIR]
intrinsic clearance (CLint) [1]: 44 µL/min
Activity [2]: Toxic
EC50 [3]: 89 nM
Papp A→B at 1 h, 10 µM [4]: 0.5 ×10⁻⁶ cm/s
Tmax [5]: 5.3 h
half-life [6]: 0.533 h
half-life at 3 µM [7]: 3.52 h
Activity (Human orthopneumovirus [8]): 76.42%
half-life [9]: 1.33 h
IC50 (Human orthopneumovirus [10]): 1.4 nM
Papp B→A at 1 h, 10 µM [11]: 73 ×10⁻⁶ cm/s
Activity (Human orthopneumovirus [12]): Active
Activity [13]: Toxic
fraction unbound at 5 µM [14]: 0.52
Cmax [15]: 74.2 ng/mL
half-life at 3 µM [16]: 9.67 h
solubility thermodynamic [17]: 417 µM (≈ 186 µg/mL)
IC50 [18]: 1 nM
Activity (Human orthopneumovirus [19]): 98%
clearance [20]: 164 mL/min/kg
half-life at 3 µM [21]: 1.55 h
log(activity) [22]: 2.35
Activity (Human orthopneumovirus [23]): 79%
clearance [24]: 47.9 mL/min/kg
Tmax [25]: 4 h
CC50 [26]: > 4000 nM
half-life [27]: 3.1 h
Cmax [28]: 475 ng/mL
bioavailability [29]: 46.4%
fraction unbound at 5 µM [30]: 0.27
half-life [31]: 4.2 h
